These results are taken from ChEMBL document CHEMBL1649405, “Structure-activity relationships study of 6-chloro-4-(2-chlorophenyl)-3-(2-hydroxyethyl) quinolin-2(1H)-one derivatives as novel non-nucleoside anti-hepatitis B virus agents” (Eur J Med Chem, 2011).

The test system of series [1] is Nucleic Acid. The experiment in a line: Increase of X promoter transcriptional activity in HBV infected in human HepG2(2.2.15) cells transfected with pGL3 at 0.02 mM by luciferase reporter gene assay relative to mock-treated control. Format: cell-based. The conditions noted are these: Hepatitis B virus. In outline: (§1)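 HepG2 cells transfected with pGL3-based firefly luciferase constructs carrying HBV promoter or enhancer elements; pGL3 Basic as control, phRL-CMV Renilla as internal control. Treated with 0.02 mM; read by dual-luciferase assay. Fold activity = treated promoter activity / mock-treated activity. Triplicate samples.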

The test system of series [2] is Hepatitis B virus. Description: Antiviral activity against Hepatitis B virus infected in human HepG2(2.2.15) cells assessed as inhibition of viral surface antigen secretion after 6 days by ELISA. Type of series: functional, organism-based. As to conditions: HepG2 2.2.15, 144 h. In outline:
(§2)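 HepG 2.2.15 cells in DMEM with 10% FBS, 37 °C, 5% CO2. Treated for 6 days with refeeding every other day. Culture medium centrifuged at 6000 g to clear debris. HBeAg or HBsAg measured by quantitative ELISA on a microplate reader. IC50 = concentration giving 50% inhibition of secretion. Mean of two independent experiments.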

The nature of series [3]: Cytotoxicity against human HepG2(2.2.15) cells assessed as cell viability at 0.02 mM after 72 hrs by MTT assay. Type of series: cell-based. The conditions noted are these: read-out: Activity.
The test system of series [4] is Hepatitis B virus. The experiment in a line: Antiviral activity against Hepatitis B virus infected in human HepG2(2.2.15) cells assessed as inhibition of viral DNA replication after 6 days by PCR analysis. Format: functional, organism-based. As to conditions: for IC50: hepg2 2.2.15. In outline:
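HepG 2.2.15 cells in DMEM with 10% FBS, 5 mM L-glutamine, penicillin/streptomycin, 37 °C, 5% CO2; seeded 5 × 10^5 per well, medium changed every 2 days. Compound added after 6 days, refed every other day for 6 more days. HBV DNA by real-time PCR against a cloned HBV plasmid standard series. IC50 = 50% inhibition. Mean of two independent experiments.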

Series [5] concerns Nucleic Acid. The experiment in a line: Increase of preS1 promoter transcriptional activity in HBV infected in human HepG2(2.2.15) cells transfected with pGL3 at 0.02 mM by luciferase reporter gene assay relative to mock-treated control. The conditions noted are these: Hepatitis B virus. Format: cell-based. A digest of the protocol: as §1
Background: Reporter assays use an easily measured gene product as a stand-in for the process of interest.

Series [6] has as its system Nucleic Acid. Description: Increase of enhancer 2 transcriptional activity in HBV infected in human HepG2(2.2.15) cells transfected with pGL3 at 0.02 mM by luciferase reporter gene assay relative to mock-treated control. Format: cell-based. As to conditions: Hepatitis B virus. In outline: as §1
The nature of series [7]: Cytotoxicity against human HepG2(2.2.15) cells. Type of series: cell-based. A digest of the protocol: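 HepG 2.2.15 cells in DMEM with 10% FBS, 37 °C, 5% CO2. CC50 = concentration killing 50% of cells. Mean of two independent experiments.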
Series [8] concerns Hepatitis B virus. Description: Antiviral activity against Hepatitis B virus infected in human HepG2(2.2.15) cells assessed as inhibition of viral e antigen secretion after 6 days by ELISA. Format: functional, organism-based. The conditions noted are these: HepG2 2.2.15, 144 h. A digest of the protocol: as §2
(In general: An ELISA detects its analyte on a solid surface through an enzyme-linked reagent.)

The test system of series [9] is Nucleic Acid. The experiment in a line: Increase of enhancer 1 transcriptional activity in HBV infected in human HepG2(2.2.15) cells transfected with pGL3 at 0.02 mM by luciferase reporter gene assay relative to mock-treated control. Type of series: cell-based. The conditions noted are these: Hepatitis B virus. A digest of the protocol:
as §1

Series [10] in a line: Selectivity index, ratio of CC50 for human HepG2(2.2.15) cells to IC50 for Hepatitis B virus infected in human HepG2(2.2.15) cells assessed as inhibition of viral e antigen secretion. Format: functional. A digest of the protocol: (§3)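 Ratio of CC50 in HepG 2.2.15 cells to the IC50 for HBeAg or HBsAg secretion. Both values come from ELISA and cytotoxicity runs on the same cell line. Each input is the mean of two independent experiments.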

The subject of series [11] is Nucleic Acid. Description: Inhibition of preS2 promoter transcriptional activity in human HepG2 cells transfected with pGL3 at 0.02 mM by luciferase reporter gene assay relative to mock-treated control. The conditions noted are these: Hepatitis B virus.
Series [12] is described as follows: Selectivity index, ratio of CC50 for human HepG2(2.2.15) cells to IC50 for Hepatitis B virus infected in human HepG2(2.2.15) cells assessed as inhibition of viral surface antigen secretion. Type of series: functional. In outline:
as §3

Series [13] in a line: Cytotoxicity against human HepG2(2.2.15) cells assessed as cell viability at 0.02 mM after 48 hrs by MTT assay. Type of series: cell-based. As to conditions: read-out: Activity. For orientation: Tetrazolium assays rely on reduction of a dye to a coloured formazan, in cell work by metabolically active cells.
Series [14] has as its system Nucleic Acid. Description: Increase of core/pregenomic factor transcriptional activity in HBV infected in human HepG2(2.2.15) cells transfected with pGL3 at 0.02 mM by luciferase reporter gene assay relative to mock-treated control. Format: cell-based. As to conditions: Hepatitis B virus. A digest of the protocol:
as §1

pIC50: −log10 of the molar value. Active and inactive are the calls of the source. No cut-off for these calls is given here. A value given as a limit tells only on which side of the number the result lay.

As for `COc1cccc(/C=C/C(=O)OCCc2c(-c3ccccc3Cl)c3cc(Cl)ccc3[nH]c2=O)c1`, the fold change (FC) was 4 in the series with Nucleic Acid [1]; 4 in the series on Nucleic Acid [5]; 14 in the series with Nucleic Acid [6]; 12 in the series on Nucleic Acid [9]; 4 in the series on Nucleic Acid [14]. The pIC50 – broadly, the negative decadic logarithm of the IC50, by convention in mol/L – in the series with Hepatitis B virus [2] is 5.00; in the series on Hepatitis B virus [4] (Hepatitis B virus, HepG2 2.2.15, 144 h, read-out: IC50) it was 4.35; in the series with Hepatitis B virus [8] it was 4.59. In addition, in series [3], the viability at 72 h, 20 µM worked out at 80.4%. Further, the CC50 (in general, the concentration giving 50% cytotoxicity) in series [7] is greater than 1300 µM. Besides, the results for the “Selectivity Index” value in series [10] and in series [12] were greater than 51 and greater than 135, respectively. For the same molecule, in the series on Nucleic Acid [11], the inhibition entry was “Active”. Also, the viability at 48 h, 20 µM in series [13] amounted to 95.2%.

Take `COc1cccc(/C=C/C(=O)OCCCc2c(-c3ccccc3Cl)c3cc(Cl)ccc3[nH]c2=O)c1`: the figures for the pIC50 in the series on Hepatitis B virus [2] and with Hepatitis B virus [8] were 4.70 and 4.55, respectively. Moreover, in the series on Hepatitis B virus [4], the IC50 result was “Not Active”. Further, in [7], the CC50 is greater than 1100 µM. Also, the “Selectivity Index” value in series [10] is greater than 39; in series [12], greater than 55.

Regarding `O=C(/C=C/c1ccc(C(F)(F)F)cc1)OCCc1c(-c2ccccc2Cl)c2cc(Cl)ccc2[nH]c1=O`, the figures for the pIC50 in the series with Hepatitis B virus [2] and with Hepatitis B virus [8] were 3.64 and 4.72, respectively. In addition, the IC50 result with Hepatitis B virus [4] is “Not Active”. This molecule yielded a CC50 in [7] greater than 1400 µM. Besides, the entries for the “Selectivity Index” value in [10] and in series [12] were greater than 73 and greater than 6.1, respectively.

As for `COc1ccc(/C=C/C(=O)OCCc2c(-c3ccccc3Cl)c3cc(Cl)ccc3[nH]c2=O)cc1`, the pIC50 in the series with Hepatitis B virus [2] is 3.31; with Hepatitis B virus [8], 4.32. In addition, the IC50 entry with Hepatitis B virus [4] was “Not Active”. In series [7], this molecule registered a CC50 greater than 1200 µM. Further, the “Selectivity Index” value in [10] was greater than 25; in series [12] it was greater than 2.5.

Turning to `COc1ccc(/C=C/C(=O)OCCc2c(-c3ccccc3Cl)c3cc(Cl)ccc3[nH]c2=O)cc1OC`, the pIC50 in the series on Hepatitis B virus [2] was 4.68; in the series with Hepatitis B virus [8] it was 4.24. The IC50 entry in the series with Hepatitis B virus [4] was “Not Active”. Also, in series [7], the CC50 is greater than 1200 µM. The “Selectivity Index” value in series [10] was greater than 21; in series [12] it was greater than 58.
